From article PMC5536102 (Biochemistry, 2017)
Each block holds one compound with its values, some of them ahead of it. Residues, ends and D or L forms follow the SMILES beside them.

How the values were obtained:
purified human αIIbβ3 = purified human αIIbβ3 (Homo sapiens, UniProt P05106+P08514); assay type: binding; conditions: for average binding affinity constant (Kb), Kb = kon/koff: two-dimensional affinity calculated from kon and koff, Mn2+-activated αIIbβ3
Outline: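 Peptides covalently coupled to amine-functionalized latex beads. Purified human αIIbβ3, Mn2+-activated, immobilized for 2 h at 4 °C on glutaraldehyde-activated, polyacrylamide-coated 5-μm silica pedestals. At room temperature, the laser-trapped bead oscillated at 10 Hz (0.8 μm peak-to-peak, 2000 pN/s) against the pedestal for set contact times T. Binding probability versus T was fitted kinetically; αIIbβ3 density ~3000 molecules/μm² gave kon; Kb = 1/Kd = kon/koff.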

αIIbβ3 = conditions: based on a theoretical model; ref 49 (Dutta et al.); cited from earlier work
[1] = target: integrin αIIbβ3 headpiece (Homo sapiens) (UniProt P08514); conditions: cited from earlier work

Sequence of fibrinogen (P02671 36-866): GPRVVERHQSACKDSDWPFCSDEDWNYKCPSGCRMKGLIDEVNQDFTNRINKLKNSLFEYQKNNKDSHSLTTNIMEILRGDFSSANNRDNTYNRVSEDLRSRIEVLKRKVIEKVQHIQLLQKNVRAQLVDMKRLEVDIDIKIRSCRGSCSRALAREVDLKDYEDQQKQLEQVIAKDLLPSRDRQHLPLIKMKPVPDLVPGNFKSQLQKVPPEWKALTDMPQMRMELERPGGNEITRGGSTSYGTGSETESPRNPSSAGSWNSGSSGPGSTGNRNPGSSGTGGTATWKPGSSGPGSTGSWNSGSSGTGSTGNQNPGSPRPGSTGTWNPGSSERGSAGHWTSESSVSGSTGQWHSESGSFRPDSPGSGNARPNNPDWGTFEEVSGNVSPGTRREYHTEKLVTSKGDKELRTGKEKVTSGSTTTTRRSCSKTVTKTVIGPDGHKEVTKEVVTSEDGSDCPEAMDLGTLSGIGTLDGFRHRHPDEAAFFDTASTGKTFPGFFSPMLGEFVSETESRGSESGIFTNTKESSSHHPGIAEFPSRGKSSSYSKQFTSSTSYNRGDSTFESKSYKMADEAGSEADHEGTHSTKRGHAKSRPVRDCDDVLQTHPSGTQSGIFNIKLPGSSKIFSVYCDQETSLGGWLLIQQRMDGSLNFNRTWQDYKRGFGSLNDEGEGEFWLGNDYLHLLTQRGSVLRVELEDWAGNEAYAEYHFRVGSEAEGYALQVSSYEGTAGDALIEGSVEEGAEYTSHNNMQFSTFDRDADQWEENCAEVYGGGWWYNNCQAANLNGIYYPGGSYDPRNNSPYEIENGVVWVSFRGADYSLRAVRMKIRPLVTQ
Sequence of fibrinogen (P02675 45-491, further chain): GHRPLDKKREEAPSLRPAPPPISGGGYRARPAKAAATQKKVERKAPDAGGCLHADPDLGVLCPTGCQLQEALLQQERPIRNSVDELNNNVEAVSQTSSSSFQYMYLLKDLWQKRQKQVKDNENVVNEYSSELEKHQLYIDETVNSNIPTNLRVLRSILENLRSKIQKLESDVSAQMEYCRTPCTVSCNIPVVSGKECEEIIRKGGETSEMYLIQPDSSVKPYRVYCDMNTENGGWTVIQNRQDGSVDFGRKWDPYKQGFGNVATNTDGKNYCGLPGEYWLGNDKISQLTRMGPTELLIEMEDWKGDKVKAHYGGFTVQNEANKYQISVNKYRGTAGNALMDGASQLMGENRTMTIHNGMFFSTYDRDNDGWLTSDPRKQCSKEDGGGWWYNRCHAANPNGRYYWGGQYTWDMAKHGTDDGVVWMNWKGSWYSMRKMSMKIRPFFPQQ
Sequence of fibrinogen (P02679 27-453, further chain): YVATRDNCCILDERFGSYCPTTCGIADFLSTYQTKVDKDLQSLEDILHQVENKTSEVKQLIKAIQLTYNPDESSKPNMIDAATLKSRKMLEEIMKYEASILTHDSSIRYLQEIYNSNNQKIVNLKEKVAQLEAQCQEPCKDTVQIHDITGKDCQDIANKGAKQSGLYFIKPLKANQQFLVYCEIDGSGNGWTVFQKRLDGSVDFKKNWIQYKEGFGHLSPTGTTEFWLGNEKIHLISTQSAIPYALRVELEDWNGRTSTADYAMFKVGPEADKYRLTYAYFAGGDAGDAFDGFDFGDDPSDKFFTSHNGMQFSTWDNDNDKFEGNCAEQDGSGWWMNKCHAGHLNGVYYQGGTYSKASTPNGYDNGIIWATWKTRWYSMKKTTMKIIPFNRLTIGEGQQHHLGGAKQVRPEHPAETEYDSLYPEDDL

koff (purified human αIIbβ3; pH 7.4, read-out: average unbinding rate constant koff): 2.05 ± 0.59 s⁻¹ | average binding affinity constant (Kb), Kb = kon/koff (purified human αIIbβ3): (1.22 ± 0.61) × 10^12 cm^2/mol
Compound: CC(C)C[C@H](NC(=O)[C@H](Cc1c[nH]cn1)NC(=O)[C@@H](N)Cc1c[nH]cn1)C(=O)NCC(=O)NCC(=O)N[C@@H](C)C(=O)N[C@@H](CCCCN)C(=O)N[C@@H](CCC(N)=O)C(=O)N[C@@H](C)C(=O)NCC(=O)N[C@@H](CC(=O)O)C(=O)N[C@H](C(=O)O)C(C)C [γC-12, His-His-Leu-Gly-Gly-Ala-Lys-Gln-Ala-Gly-Asp-Val] (H-HHLGGAKQAGDV-OH)

Compound: cyclo (S,S)-L-lysyl-L-tyrosyl-glycyl-L-cystinyl-L-homoarginyl-glycyl-L-aspartyl-L-trytopanyl-L-prolyl-L-cystine [cHarGD]
dissociation energy (αIIbβ3): 7 to 9 kcal/mol

Compound: fibrinogen (from UniProt P02671)
Kd [1]: 100 nM

average binding affinity constant (Kb), Kb = kon/koff (purified human αIIbβ3): (1.96 ± 0.65) × 10^12 cm^2/mol
Compound: cyclo[Arg-Gly-Asp-D-Phe-Lys(Cys)] (head to tail) [cRGDFK]
